Results taken from ChEMBL document CHEMBL3232997, “Synthesis and biological evaluation of a series of benzoxazole/benzothiazole-containing 2,3-dihydrobenzo[b][1,4]dioxine derivatives as potential antidepressants” (Bioorg Med Chem Lett, 2014).
The source made the active and inactive calls. No cut-off for these calls is given here.

What was measured:
[1] = biological target: T1, 5-hydroxytryptamine receptor 1A (Rattus norvegicus, UniProt P19327); experiment: Displacement of [3H]8-OH-DPAT from rat cerebral cortex 5-HT1A receptor after 30 mins by liquid scintillation counting; type: tissue-based
T1 sequence (P19327 whole entry): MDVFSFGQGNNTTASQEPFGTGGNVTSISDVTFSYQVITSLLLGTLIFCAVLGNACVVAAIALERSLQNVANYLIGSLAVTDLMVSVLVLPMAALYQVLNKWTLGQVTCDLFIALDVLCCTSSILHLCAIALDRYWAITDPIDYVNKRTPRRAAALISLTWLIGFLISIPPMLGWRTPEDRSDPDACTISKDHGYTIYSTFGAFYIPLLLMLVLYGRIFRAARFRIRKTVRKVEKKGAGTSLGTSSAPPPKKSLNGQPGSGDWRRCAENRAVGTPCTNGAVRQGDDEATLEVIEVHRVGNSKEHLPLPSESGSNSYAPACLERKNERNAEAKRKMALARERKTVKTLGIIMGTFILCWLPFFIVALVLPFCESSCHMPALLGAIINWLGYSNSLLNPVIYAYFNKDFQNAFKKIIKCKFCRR
Procedure, shortened: (§1)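 Competition binding on rat cerebral cortex homogenates. 5-HT1A was labelled with [3H]-8-hydroxy-2-(di-n-propylamino)tetralin and 5-HT2A with [3H]ketanserine. The method followed a previously reported procedure. Ki values are reported as mean ± SEM.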

[2] = biological target: 5-hydroxytryptamine receptor 2A (Rattus norvegicus, UniProt P14842); experiment: Displacement of [3H]-ketanserin from rat cerebral cortex 5-HT2A receptor after 30 mins by liquid scintillation counting; type: tissue-based; procedure, shortened: as §1
Chain of 5-hydroxytryptamine receptor 2A (P14842 whole entry): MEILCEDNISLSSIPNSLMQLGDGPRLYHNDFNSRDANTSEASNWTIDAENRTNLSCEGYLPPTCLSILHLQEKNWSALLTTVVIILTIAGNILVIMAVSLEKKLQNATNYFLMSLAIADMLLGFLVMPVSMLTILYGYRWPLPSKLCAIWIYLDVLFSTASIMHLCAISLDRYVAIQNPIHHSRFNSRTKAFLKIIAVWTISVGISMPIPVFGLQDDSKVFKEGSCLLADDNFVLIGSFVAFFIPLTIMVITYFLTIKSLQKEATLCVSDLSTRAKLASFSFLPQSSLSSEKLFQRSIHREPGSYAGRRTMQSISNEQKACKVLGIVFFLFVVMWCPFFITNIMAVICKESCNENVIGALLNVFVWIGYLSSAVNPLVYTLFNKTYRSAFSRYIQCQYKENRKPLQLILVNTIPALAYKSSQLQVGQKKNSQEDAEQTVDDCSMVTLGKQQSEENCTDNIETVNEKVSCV

Mus musculus [3] = experiment: Antidepressant activity in Kunming mouse assessed as decrease in immobility time at 40 mg/kg, po by forced swimming test; type: functional, organism-based; design: dose 40 mg/kg
Mus musculus [4] = experiment: Antidepressant activity in Kunming mouse assessed as decrease in immobility time at 40 mg/kg, po by tail suspension test; type: functional, organism-based; design: dose 40 mg/kg
Mus musculus [5] = experiment: Toxicity in Kunming mouse assessed as locomotor activity at 10 mg/kg, po measured for 10 mins (reference value: 1165 +/- 263 cm); type: organism-based; design: dose 10 mg/kg, route oral; details: in vivo
Procedure, shortened: (§2)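 Mice were given test compound orally, with a vehicle-treated group as control. Locomotor activity was recorded for 10 min and reported as distance travelled (cm). Values are mean ± SEM, n = 10 per group. The test was used to rule out false positives in the swim and tail-suspension tests.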

Mus musculus [6] = experiment: Antidepressant activity in po dosed Kunming mouse assessed as decrease in immobility time by forced swimming test; type: functional
Mus musculus [7] = experiment: Toxicity in Kunming mouse assessed as locomotor activity at 40 mg/kg, po measured for 10 mins (reference value: 1165 +/- 263 cm); type: organism-based; design: dose 40 mg/kg, route oral; details: in vivo; procedure, shortened: as §2
Mus musculus [8] = experiment: Toxicity in Kunming mouse assessed as locomotor activity at 100 mg/kg, po measured for 10 mins (reference value: 1165 +/- 263 cm); type: organism-based; design: dose 100 mg/kg, route oral; details: in vivo; procedure, shortened: as §2

Compound | Ki [1] | Ki [2] | Decrease in immobility time (Mus musculus [3]) | antidepressant activity (active/inactive) (Mus musculus [4]) | Activity (Mus musculus [5]) | ED50 (Mus musculus [6]) | Activity (Mus musculus [7]) | Activity (Mus musculus [8])
c1ccc(C2Oc3ccccc3OC2COCCCCCN2CCC(c3nc4ccccc4o3)CC2)cc1 (stereo not given) | 106 nM | 0.74 nM |  |  |  |  |  | 
CC1Oc2ccccc2OC1COCCCN1CCC(c2nc3ccccc3o2)CC1 (stereo not given) | 152 nM | 8.2 nM |  |  |  |  |  | 
c1ccc(C2Oc3ccccc3OC2COCCCN2CCC(c3nc4ccccc4s3)CC2)cc1 (stereo not given) | 134 nM | 19 nM | Active | Active |  |  |  | 
CN(C)CCCN1c2ccccc2CCc2ccccc21 [IMIPRAMINE] |  |  |  |  | 1248 cm |  |  | 
c1ccc(C2Oc3ccccc3OC2COCCCN2CCC(c3nc4ccccc4o3)CC2)cc1 (stereo not given) | 51 nM | 4.1 nM | Active | Active |  |  |  | 
c1ccc2c(c1)OCC(COCCCN1CCC(c3nc4ccccc4o3)CC1)O2 (stereo not given) | 120 nM | 30 nM |  |  |  |  |  | 
c1ccc(C2Oc3ccccc3OC2COCCCCCN2CCC(c3nc4ccccc4s3)CC2)cc1 (stereo not given) | 131 nM | 148 nM |  |  |  |  |  | 
c1ccc(C2Oc3ccccc3OC2COCCCCN2CCC(c3nc4ccccc4s3)CC2)cc1 (stereo not given) | 31 nM | 24 nM | Active | Active |  |  |  | 

More lines, in order of falling Ki [1], values ahead:

Ki [1] | Ki [2] | Compound | Decrease in immobility time (Mus musculus [3]) | antidepressant activity (active/inactive) (Mus musculus [4]) | Activity (Mus musculus [5]) | ED50 (Mus musculus [6]) | Activity (Mus musculus [7]) | Activity (Mus musculus [8])
103 nM | 131 nM | CC1Oc2ccccc2OC1COCCCN1CCC(c2nc3ccccc3s2)CC1 (stereo not given) |  |  |  |  |  | 
94 nM | 113 nM | O=C(NCCN1CCC(c2nc3ccccc3s2)CC1)C1COc2ccccc2O1 (stereo not given) |  |  |  |  |  | 
92 nM | 28 nM | c1ccc2c(c1)OCC(COCCCN1CCC(c3nc4ccccc4s3)CC1)O2 (stereo not given) |  |  |  |  |  | 
85 nM | 90 nM | O=C(NCCCN1CCC(c2nc3ccccc3s2)CC1)C1COc2ccccc2O1 (stereo not given) | Active | Active |  |  |  | 
84 nM | 88 nM | O=C(NCCCN1CCC(c2nc3ccccc3o2)CC1)C1COc2ccccc2O1 (stereo not given) | Active | Active |  |  |  | 
76 nM | 87 nM | O=C(NCCN1CCC(c2nc3ccccc3o2)CC1)C1COc2ccccc2O1 (stereo not given) |  |  |  |  |  | 
17 nM | 0.71 nM | c1ccc(C2Oc3ccccc3OC2COCCCCN2CCC(c3nc4ccccc4o3)CC2)cc1 (stereo not given) | Active | Active | 1180 cm | 39 mg/kg | 1114 cm | 1150 cm
